Experimental data gathered from unrelated publications.
Observed: cell growth or viability

| SMILES | cell line | assay | setting | quantity | value |
| --- | --- | --- | --- | --- | --- |
| CN(C)CCNC(=O)c1cccn2c(=O)c3cc4ccccc4cc3nc12 | PLC-PRF-5 | imaging | 72 h | IC50 | 16.2 µM |
| Cc1nc(NC(=O)N2CCC[C@H]2C(N)=O)sc1-c1ccnc(C(C)(C)C(F)(F)F)c1 | EFM-19 | ATP luminescence | 5 days | EC50 | 0.38 µM |
| Cc1cc(C)n(Cn2ccnc2)n1 | SH-SY5Y | MTT | 24 h | IC50 | 50.3 µM |
| Cc1nc(Nc2ncc(C(=O)Nc3c(C)cccc3Cl)s2)cc(N2CC[C@H](O)C2)n1 | SUP-B15 | ATP luminescence | 10 µM, 72 h | inhibition | 66% |
| COc1ccc(C[C@H](N)C(=O)N[C@H]2[C@@H](O)[C@H](n3cnc4c(N(C)C)ncnc43)O[C@@H]2CO)cc1 | J774.1 | resazurin | 72 h | IC50 | 1.36 µM |
| C[C@H](Nc1ccc2c(c1)OCCn1cc(N3C(=O)OC[C@H]3C(F)F)nc1-2)C(N)=O | EFM-19 | ATP luminescence | 5 days | EC50 | 0.0312 µM |
| CNC(=O)c1cc(Oc2ccc(NC(=O)Nc3ccc(Cl)c(C(F)(F)F)c3)cc2)ccn1 | PLC-PRF-5 | imaging | 72 h | IC50 | 4.08 µM |
| Cc1cc(Cn2ccnc2)nn1C | SH-SY5Y | MTT | 24 h | IC50 | 487 µM |
